The RNAGym collection of RNA variant scans (doi:10.1126/science.aae0568)
Variants at the floor of the assay were thinned out.

B1: tRNA (parent)
chain: GUUCCGUUGGCGUAAUGGUAACGCGUCUCCCUCCUAAGGAGAAGACUGCGGGUUCGAGUCCCGUACGGAACG

Variants of: B1
Test: yeast fitness relative to wild type (ratio to wild type); higher = fitter; tRNA-Arg(CCU), competitive growth, 37 C, YPD
How it was run: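 Changes in genotype frequencies gave Darwinian fitness relative to wild type. Frequencies were read by 100-nucleotide paired-end sequencing of gene amplicons before and after pooled Saccharomyces cerevisiae strains, carrying tRNA-Arg(CCU) gene variants at the native locus, were competed in YPD at 37°C for 24 hours in six replicates. A genotype was kept only with ≥ 100 starting reads, and estimates < 0.5 were set to 0.5.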

Variant	yeast fitness
GUUCCGUCGGCGUAAUGGUAAUGCGUCUCCCUCAUAAGGAGAAGACUGCGGGUUCGAGUCCCGUACGGAACG [U8C C22U C34A]	0.952
GUUCCGUCGGCGUAAUGGUAAUGCGUCUCCUUCCUAAGGAGAAGACUGCGGGUUCGAGUACCGUACGGAACG [U8C C22U C31U C60A]	≤ 0.5
GUUCCGUCGGCGUAAUGGUAAUGCGUCUCCCUCCUAAGGAGAAGACUGCGGGUUCGAGUCCCGUACGGCACG [U8C C22U A69C]	0.505
GUUCCGUCGGCGUAAUGGUAACGCGUCUCCCUCCUAAGGAGAAGUCUGCGGGUUCGAGCCCCGUACGGAACG [U8C A45U U59C]	0.57
GUUCCGUCGGAGUAAUGCUAACGCGUGUCCCUCCUAAGGAGAAGACUGCGGGUUCGAGUCCCGUACGGAACG [U8C C11A G18C C27G]	≤ 0.5
GUUCCGUCGGGGUAAUGGUAACGCGUCUCCCUCCUAAGGAGAAGAUUGCGGGUUCGAGUCCCGUACGGAACG [U8C C11G C46U]	≤ 0.5
GUUCCGUCGGCGUAAUGGUAACGCGUUUCCAUCCUAAGGAGAAGACUGCGGGUUCGAGUCCCGUACGGAACG [U8C C27U C31A]	0.56
GUUCCGUCGGCGUAAUGGUAAAGCGUCUCCCUCCUAAGGAGAAGACUGCGGGUUCGAGUCCCGAACGCAACG [U8C C22A U64A G68C]	≤ 0.5
GUUCCGUCGGCGUAAUGGUAACGUGUCUCCCUCCUAAGGAGAAGUCUGCGGGUUCGAGUCCCGUACGGAACG [U8C C24U A45U]	0.608
GUUCCGUCGGCGUAAUGGUAAGGCGUCUCCCUCCUAAGGAGAAGACUGCGGGUUGGAGUCCCGUACGGAACG [U8C C22G C55G]	≤ 0.5
GUUCCGUCGGCGUAAUGGUAACGAGUCUCCCUCCUAAGGAGAAGAGUGCGGGUUCGAGUCCCAUACGGAACG [U8C C24A C46G G63A]	0.597
GUUCCGUCGGUGUAAUCGUAACGCGUCUCCAUCCUAAGGAGAAGACUGCGGGUUCGAGUCCCGUCCGGAACG [U8C C11U G17C C31A A65C]	≤ 0.5
GUUCCGUCGGCGUAAUGGUAACGCGUCUCCCUCCUAAGGAGACGACUGGGGGUUCGAGUCACGUACGGAACG [U8C A43C C49G C61A]	0.693
GUUCCGUCGGCGUAAUGGUAACGCGUCUCCCUCCUAAGGAGUAGACUGCGGGUUCGAGUCCCGUACGGAGCG [U8C A42U A70G]	0.729
GUUCCGUCGGUGUAAUGGUAACGCGUAUCGCUCCUAAGGAGAAGAUAGCGGGUUCGAGUCCCGUACGGAACG [U8C C11U C27A C30G C46U U47A]	0.603
GUUCCGUCGGCGUAAUGGUAACGCGUCUCCCUCCUAAGGAGAAGACUGCGGGUUCGAGUCCCGUUCGGCACG [U8C A65U A69C]	0.615
GUUCCGUCGGCGUAAUGGUAACGCGUCUCCCUCCUAAGGAGACGACUGGGGGUUCGAGUCCCGUACGGAACG [U8C A43C C49G]	0.597
GUUCCGUCGGCGUAAUGGUAAUGCGUCUUCCUCCUAAGGAGAAGACUGCGGGUUCGAGUCCCGUACGGAACG [U8C C22U C29U]	≤ 0.5
GUUCCGUCGGCGUAAUGGUAACGGGUCUACCUCCUAAGGAGAUGACUGCGGGUUCGAGUCCCGUACGCAACG [U8C C24G C29A A43U G68C]	≤ 0.5

Variant	yeast fitness
GUUCCGUCGGCGUAAUGGUAAAGCGUCUCCCUCCUAAGGAGAAGACUGCGGGAUCGAGUCCCGUACGGAACG [U8C C22A U53A]	≤ 0.5
GUUCCGUCGGCGUAAUGGUAACGCGUUUCCCUCCUAAGGAGUAGACUGCGGGUUCGAGUCCCGUACGGAACG [U8C C27U A42U]	0.552
GUUCCGUCGGCGUAAUGGUAACGCGUCUCCCUCCUAAGGAGAAGACUGCGGGUUCGCGUCCCGUACGGAACG [U8C A57C]	0.599
GUUCCGUCGGCGUAAUGGUAACGCGUCUCCCUCCUAAGGAGAAGACUGCGGGUUCGUGUCCCGUACGGAACG [U8C A57U]	0.788
GUUCCGUCGGCGUAAUGGUAACGCGUCUCCCUCCUAAGGAGAAGACUGCGGGUUCGGGUCCCGUACGGAACG [U8C A57G]	0.856
GUUCCGUCGGCGUAAUGGUAACGCGUCUCCCUCCUAAGGAGAAGACUGCGGGUUCGGGUCCCGUAUGGAACG [U8C A57G C66U]	0.704
GUUCCGUCGGCGUAAUGGUAAGGCGUCUCCCUCCUAAGGAGAAGACUGUGGGUUCGAGUCCCGCACGGAACG [U8C C22G C49U U64C]	0.679
GUUCCGUCGGCGUAAUGGUAACGCGUCUCCCUCCUAAGGAGAAGACUGCGGGUUCGAGUCCCGUACGGACCG [U8C A70C]	0.922
GUUCCGUCGGCGUAAUGGUAACGCGUCUCCCUCCUAAGGAGUAGACUGCGGGUUCGAGUCCUGUCCGGAACG [U8C A42U C62U A65C]	0.534
GUUCCGUCGGCGUAAUGGUAACGCGUCUCCCUCCUAAGGAGAAGCUUGCGGGUUCGAGUCCCGUACGGAACG [U8C A45C C46U]	0.716
GUUCCGUCGGGGUAAUGGUAACGCGUCUCCCUCCUAAGGAGAAGACUGCGGGUUCGAUUCCCGUACGGAACG [U8C C11G G58U]	≤ 0.5
GUUCCGUCGGCGUAAUGGUAACGCGUGUCCCUCCUAAGGAGAAGACUGCGGGUUCGAGUCCCGUACGGAACG [U8C C27G]	0.647
GUUCCGUCGGCGUAAUGGUAACGCGUUUCCCUCCUAAGGAGAAGACUGCGGGUUCGAGUCCCGUACGGAACG [U8C C27U]	0.792
GUUCCGUCGGCGUAAUGGUAACGCGUAUCCCUCCUAAGGAGAAGACUGCGGGUUCGAGUCCCGUACGGAACG [U8C C27A]	0.791
GUUCCGUCGGCGUAAUGGUAAGGCGUCUCCCUCCUAAGGAGAAGACUGCGGGUACGAGACUCGUACGGAACG [U8C C22G U54A U59A C61U]	≤ 0.5
GUUCCGUCGGCGUAAUGGUAACGCGUCUCCCUCCUAAGGAGAAGUCUGUGGGUUCGAGUCCCGUACGGAACG [U8C A45U C49U]	0.714
GUUCCGUCGGUGUAACGGUAACGCGUCUCCCUCCUAAGGAGAAGAUUGAGGGUUCGAGUCCCGUACGGAACG [U8C C11U U16C C46U C49A]	0.573
GUUCCGUCGGCGUAAUGGUAACGUGACUCCCUCCUAAGGAGAAGACUGCGGGUUCGAGUCCCGUACGGAACG [U8C C24U U26A]	0.607
